Our source for the inhibition, IC50 and Ki values is ChEMBL document CHEMBL2163314, “Potent aminocyclitol glucocerebrosidase inhibitors are subnanomolar pharmacological chaperones for treating gaucher disease” (J Med Chem, 2012).

The target in assay [1] is T1, Alpha-galactosidase A (Homo sapiens) (UniProt P06280).
T1 sequence (whole entry): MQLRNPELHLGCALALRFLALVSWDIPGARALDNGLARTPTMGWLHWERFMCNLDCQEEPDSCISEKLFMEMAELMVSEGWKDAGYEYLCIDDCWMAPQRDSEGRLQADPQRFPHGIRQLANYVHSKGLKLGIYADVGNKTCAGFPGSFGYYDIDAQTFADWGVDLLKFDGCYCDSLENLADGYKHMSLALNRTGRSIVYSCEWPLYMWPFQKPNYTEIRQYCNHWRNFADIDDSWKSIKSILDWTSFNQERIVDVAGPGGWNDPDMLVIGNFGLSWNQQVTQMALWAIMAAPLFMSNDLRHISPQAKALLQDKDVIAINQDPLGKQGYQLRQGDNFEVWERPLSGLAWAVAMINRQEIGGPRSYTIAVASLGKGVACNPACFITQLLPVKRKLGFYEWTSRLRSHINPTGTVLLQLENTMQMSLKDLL
Kind of assay: Inhibition of lysosomal alpha-galactosidase in human fibroblast at 50 uM after 24 hrs. The essentials:
(§1)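 Wild-type human fibroblasts (DMEM, 10% FBS, passages 14–30) were plated overnight, then exposed to compound in fresh medium for 24 h at 37 °C, 5% CO2. Lysosomal enzyme activity was then assayed in intact monolayers after the medium was removed. Triplicate determinations.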

In assay [2] the target is T2, Beta-galactosidase (Homo sapiens) (UniProt P16278).
T2 sequence (whole entry): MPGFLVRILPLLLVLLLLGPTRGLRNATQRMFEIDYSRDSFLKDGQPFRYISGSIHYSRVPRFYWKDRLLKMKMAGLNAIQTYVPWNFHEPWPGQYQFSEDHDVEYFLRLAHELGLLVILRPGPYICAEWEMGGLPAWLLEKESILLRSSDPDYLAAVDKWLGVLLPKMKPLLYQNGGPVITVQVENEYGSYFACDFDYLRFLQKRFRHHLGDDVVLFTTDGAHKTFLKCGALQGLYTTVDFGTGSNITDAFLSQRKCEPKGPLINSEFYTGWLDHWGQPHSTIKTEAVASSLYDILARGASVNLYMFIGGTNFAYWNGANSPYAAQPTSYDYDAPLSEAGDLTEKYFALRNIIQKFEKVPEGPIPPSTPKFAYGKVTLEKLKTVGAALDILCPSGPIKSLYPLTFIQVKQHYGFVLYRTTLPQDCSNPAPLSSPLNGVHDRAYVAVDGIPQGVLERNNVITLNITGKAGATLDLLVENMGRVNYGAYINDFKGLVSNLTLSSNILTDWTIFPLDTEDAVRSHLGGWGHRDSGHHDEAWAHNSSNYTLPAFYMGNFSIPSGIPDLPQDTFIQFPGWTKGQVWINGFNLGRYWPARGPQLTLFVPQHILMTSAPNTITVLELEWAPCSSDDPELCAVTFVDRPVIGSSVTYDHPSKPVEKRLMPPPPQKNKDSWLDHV
The experiment in a line: Inhibition of lysosomal beta-galactosidase in human fibroblast at 50 uM after 24 hrs. In outline: as §1

Assay [3] concerns the target T3, Lysosomal acid glucosylceramidase (Homo sapiens, UniProt P04062).
T3 sequence (P04062 whole entry): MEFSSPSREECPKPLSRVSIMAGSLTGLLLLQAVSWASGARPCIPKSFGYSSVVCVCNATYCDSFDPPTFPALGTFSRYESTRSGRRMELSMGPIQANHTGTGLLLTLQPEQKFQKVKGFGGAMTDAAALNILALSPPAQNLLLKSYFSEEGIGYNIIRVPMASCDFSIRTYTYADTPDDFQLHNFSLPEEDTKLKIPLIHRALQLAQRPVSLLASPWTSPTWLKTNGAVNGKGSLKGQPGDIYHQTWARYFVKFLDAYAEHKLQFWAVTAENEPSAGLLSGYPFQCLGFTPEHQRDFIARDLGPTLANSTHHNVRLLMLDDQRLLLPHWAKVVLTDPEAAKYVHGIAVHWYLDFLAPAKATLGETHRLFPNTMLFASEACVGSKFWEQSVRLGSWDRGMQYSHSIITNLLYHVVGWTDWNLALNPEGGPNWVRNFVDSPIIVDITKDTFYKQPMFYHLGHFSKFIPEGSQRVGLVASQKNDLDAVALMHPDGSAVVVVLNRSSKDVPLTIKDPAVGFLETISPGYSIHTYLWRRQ
The experiment in a line: Competitive inhibition of recombinant Imiglucerase using 4-methylumbelliferyl-beta-D-glucopyranoside as substrate preincubated for 30 mins before substrate addition at pH 7.0 Lineweaver-Burk plot assay.

Assay [4] concerns the target T3, Lysosomal acid glucosylceramidase. The experiment in a line: Binding affinity to recombinant imiglucerase using 4-methylumbelliferyl-beta-D-glucopyranoside as substrate preincubated for 30 mins before substrate addition by Lineweaver-Burk plot assay.
For assay [5] the target is unchanged. Kind of assay: Binding affinity to recombinant imiglucerase using 4-methylumbelliferyl-beta-D-glucopyranoside as substrate preincubated for 30 mins before substrate addition by Dixon plot assay.
Assay [6] concerns the target T4, Non-lysosomal glucosylceramidase (Mus musculus) (UniProt Q69ZF3).
T4 sequence (whole entry): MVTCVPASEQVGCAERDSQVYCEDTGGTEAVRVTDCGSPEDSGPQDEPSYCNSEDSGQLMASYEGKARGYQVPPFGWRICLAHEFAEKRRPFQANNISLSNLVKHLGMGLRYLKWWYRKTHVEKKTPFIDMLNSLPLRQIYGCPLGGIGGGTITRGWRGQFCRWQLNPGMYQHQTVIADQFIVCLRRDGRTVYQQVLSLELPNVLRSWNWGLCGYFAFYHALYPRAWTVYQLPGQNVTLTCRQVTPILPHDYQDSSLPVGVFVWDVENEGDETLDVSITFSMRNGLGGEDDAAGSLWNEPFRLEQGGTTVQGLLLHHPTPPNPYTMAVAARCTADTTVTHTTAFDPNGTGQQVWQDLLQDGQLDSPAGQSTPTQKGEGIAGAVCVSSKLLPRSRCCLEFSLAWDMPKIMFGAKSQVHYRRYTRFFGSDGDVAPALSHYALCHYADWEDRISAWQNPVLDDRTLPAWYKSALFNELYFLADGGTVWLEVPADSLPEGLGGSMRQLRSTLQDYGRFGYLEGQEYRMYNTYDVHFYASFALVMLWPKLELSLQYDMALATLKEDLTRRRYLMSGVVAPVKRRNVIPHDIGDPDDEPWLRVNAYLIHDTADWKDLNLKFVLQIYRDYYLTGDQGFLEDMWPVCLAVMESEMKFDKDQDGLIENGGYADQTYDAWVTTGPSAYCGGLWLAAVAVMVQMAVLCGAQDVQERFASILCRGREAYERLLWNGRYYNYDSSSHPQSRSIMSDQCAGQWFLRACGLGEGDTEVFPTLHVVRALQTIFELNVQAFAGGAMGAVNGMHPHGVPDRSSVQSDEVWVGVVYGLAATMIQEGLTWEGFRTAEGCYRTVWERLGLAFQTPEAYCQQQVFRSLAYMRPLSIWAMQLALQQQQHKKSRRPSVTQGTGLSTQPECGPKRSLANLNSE
The experiment in a line: Inhibition of GBA2 activity in mouse tissue homogenate at 50 uM. In outline: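 Mouse tissue homogenates were used to separate nonlysosomal GBA2 from lysosomal GCase β-glucosidase activity. Compounds were screened at 50 and 5 μM with 3 mM substrate. Two independent experiments, each run in duplicate.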

Another assay deals with Prunus dulcis. Kind of assay: Inhibition of almond beta-glucosidase at 100 uM.

Activity calls are given as the source filed them. The rule behind the calls is not given here.

With `CCCCCCCCCN[C@@H]1[C@H](O)[C@@H](O)[C@H](O)[C@@H](O)[C@@H]1O`, the inhibition result (in assay [1]; in assay [2]; in the assay with Prunus dulcis) was “inactive” throughout. Also, the IC50 (commonly the point on the concentration scale where inhibition reaches its midpoint) in assay [3] was 24900 nM. In addition, the Ki in assay [4] and in assay [5] was 17900 nM each time. Also, in assay [6], the inhibition (as a rule, the share of the control response that was lost under treatment) came to 92%.

For `CCCCCCCCCN(CCCCCCCCC)[C@@H]1[C@H](O)[C@H](O)[C@@H](O)[C@H](O)[C@H]1O.Cl`, the IC50 in assay [3] is 530 nM. Besides, the Ki in assay [4] and in assay [5] was 820 nM in each case. In addition, the inhibition result in assay [6] is “Active”. In addition, in the assay on Prunus dulcis, the inhibition entry is “inactive”.

Take `CCCCCCCCCN[C@H]1[C@H](O)[C@@H](O)[C@H](O)[C@@H](O)[C@@H]1OCCCCCCCCC.Cl`: the IC50 in assay [3] amounted to 170 nM. Also, the Ki in assay [4] and in assay [5] was 280 nM in each case. In addition, the inhibition result in assay [6] is “Active”. Also, in the assay with Prunus dulcis, the inhibition entry was “inactive”.

With `CCCCCCCCCN[C@@H]1[C@H](O)[C@H](O)[C@@H](O)[C@H](O)[C@H]1O.Cl`, the inhibition entry (in assay [1]; in assay [2]; with Prunus dulcis) was “inactive” each time. The IC50 in assay [3] was 25 nM. The Ki in assay [4] and in assay [5] was 32 nM in each case. In addition, the inhibition result in assay [6] was “Active”.

As to `CCCCCCCCCN[C@H]1[C@H](O)[C@@H](O)[C@H](O)[C@@H](O)[C@@H]1O`, the inhibition entry (in assay [1]; in assay [2]; with Prunus dulcis) was “inactive” throughout. In addition, the IC50 in assay [3] came to 780 nM. In addition, the Ki in assay [4] and in assay [5] was 1900 nM throughout. The inhibition entry in assay [6] is “Active”.

With `CCCCCCCCCN[C@H]1[C@H](O)[C@@H](O)[C@H](O)[C@@H](O)[C@@H]1OC.Cl`, the inhibition entry (in assay [1]; in assay [2]; with Prunus dulcis) was “inactive” in each case. Further, the IC50 in assay [3] turned out to be 670 nM. The Ki in assay [4] and in assay [5] was 1580 nM each time. The inhibition result in assay [6] is “Active”.

Regarding `CCCCCCCCCN[C@H]1[C@H](O)[C@@H](O)[C@H](O)[C@@H](O)[C@H]1OCCCCCCCCC.Cl`, the IC50 in assay [3] turned out to be 5 nM. In addition, the Ki in assay [4] and in assay [5] was 1 nM each time. For the same compound, in assay [6], the inhibition result is “Active”. Moreover, in the assay with Prunus dulcis, the inhibition result is “inactive”.

As for `CCCCCCCCCO[C@H]1[C@@H](N)[C@H](O)[C@@H](O)[C@H](O)[C@H]1O.Cl`, the inhibition entry (in assay [1]; in assay [2]; in the assay with Prunus dulcis) was “inactive” each time. Also, the IC50 in assay [3] was 120 nM. The Ki in assay [4] and in assay [5] was 130 nM each time. The inhibition result in assay [6] was “Active”.

As to `CCCCCCCCCN[C@H]1[C@H](O)[C@@H](O)[C@H](O)[C@@H](O)[C@H]1OC.Cl`, the inhibition entry (in assay [1]; in assay [2]; in the assay with Prunus dulcis) was “inactive” throughout. In addition, in assay [3], the IC50 was 19 nM. In addition, the Ki in assay [4] and in assay [5] was 53 nM in each case. Further, the inhibition entry in assay [6] was “Active”.
